Assay outcomes from PubChem.
The list is not random: actives were taken first. Their share in the collection is about 2.1%.
p97 inhibitor: human p97 ATPase inhibition; recombinant p97 ATPase, Kinase-Glo ATP luminescence, 3 h; inhibition, % at 8 µM; 220,000 tested, 0.42% active; in the data active = inhibition above about 15%;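 note: 0% = DMSO vehicle and 100% = wells lacking enzyme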
Runt-SMMHC FRET: inhibitors of human RUNX1 Runt domain binding to CBFb-SMMHC. 220,000 tested, 0.74% active. inhibition, % at 20 µM. Cerulean-Runt/Venus-CBFb-SMMHC FRET ratio 530/480, 1 h;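 active = mean inhibition across duplicate retests at 20 µM reaching about 50%, limit read from the data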;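 note: 0% = DMSO wells and 100% = wells with excess untagged CBFb-SMMHC; inhibitors lower the FRET ratio by blocking Runt binding to CBFb-SMMHC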
Hck-Nef inh: blocks Nef-activated human Hck kinase. P08631. Recombinant Hck-YEEI plus Nef, Z-Lyte FRET kinase assay. inhibition, % at 20 µM. 220,000 tested, 0.68% active. AID 463187;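 active = Hck-Nef kinase inhibition above about 50%, limit read from the data; inactive = inhibition below that limit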;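 note: 0% = DMSO with Hck plus Nef and 100% = Hck alone without Nef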
RanGTP-Imp inh: inhibitors of RanGTP-importin-beta interaction, primary screen, biochemical, FRET, CFP-Ran, YFP-importin-beta, homogeneous. cell-free CFP-Ran/YFP-importin-beta FRET ratio. inhibition, % (no concentration beside the values). 300,000 tested, 1.1% active. AID 2216;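 active = more than half of the replicate wells show a fall in the fluorescence ratio signal beyond about 16%, limit read from the data, passing the limit was not always enough; inconclusive = exactly half of the replicate wells pass the set limit; inactive = fewer than half of replicates pass the limit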;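 note: 0% = DMSO wells and 100% = Ran loaded with GDP instead of GTP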
Tb hexokinase: blocks Trypanosoma brucei hexokinase 1 activity; recombinant TbHK1, G6PDH-coupled NADH A340; inhibition, % at 10 µM; 220,000 tested, 0.11% active; AID 1430;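 active = inhibition of 50% or more in the single-dose primary screen; inactive = inhibition below 50%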
Runt-CBFb FRET: inhibitors of human RUNX1 Runt domain binding to CBFb; Q01196+Q13951; Cerulean-Runt/Venus-CBFb FRET ratio 530/480, 1 h; inhibition, % at 20 µM; 220,000 tested, 0.46% active; AID 1496;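 active = inhibition over about 50% at 20 µM in the single-dose screen, limit read from the data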;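 note: 0% = DMSO wells and 100% = excess unlabeled CBFb competitor control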
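test system = Cerulean-tagged RUNX1 Runt domain (FRET donor) fusion protein | reagent = Venus-CBFb binding partner, 100 nM | incubation = protein complex preformed 1 h, compound exposure 1 h, room temperature, dark | detection = FRET fluorescence | read-out basis = loss of energy transfer signal | controls = 5 µM unlabeled CBFb as full-inhibition high control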
* hit, by the source's call; ? = inconclusive; . = not tested or not shown; + = active, no number.

SMILES	p97 inhibitor	Runt-SMMHC FRET	Hck-Nef inh	RanGTP-Imp inh	Tb hexokinase	Runt-CBFb FRET
CC(C)Oc1ccc(C2CC(=O)N(c3cccc(/C=C/C(=O)O)c3)C2=O)cc1 (stereo unspecified)	.	.	.	-2	.	.
Cc1csc(SCCn2c(N3CCCC3)nc3c2c(=O)[nH]c(=O)n3C)n1	15*	0	1	0	-1	-2
Cc1[nH]c2ccccc2c1CCCO	0	84	-18	18*	-13	9
CC(C)CN(CC(C)C)c1ccc(/C=N/n2cnnc2)cc1[N+](=O)[O-]	-4	-7	-7	-1	-24	-9
CCOc1ccc2nc(SCC#N)c(C#N)cc2c1	1	-8	1	-1	1	3
COc1ccc(C2=CC(c3ccco3)n3ncnc3N2)cc1 (stereo unspecified)	8	87*	-48	.	-12	-64
Cc1ccc(C(=O)Nc2c(C)cc(C)c3cccnc23)cc1	.	.	.	-1	.	.
Cc1cccc(NC(=O)/C(C#N)=C/c2cn(CC(=O)NCc3ccco3)c3ccccc23)c1C	-3	-46	6	57*	2	-60
COc1ccc(C2=NN(c3ccc(C=O)cc3)C(c3ccccc3)C2)cc1 (stereo unspecified)	.	.	.	31*	.	.
CN(C)/C=C1/N=C(c2ccccc2)OC1=O	1	6	3	-1	-73	0
CCOc1ccc(NC(=O)Nc2nc3ccc(S(C)(=O)=O)cc3s2)cc1	.	.	.	1	.	.
O=C(CCNC(=O)C1CCN(S(=O)(=O)c2ccc(F)cc2)CC1)NCc1ccccc1Cl	.	.	.	5	.	.
CCOC(=O)/C(C#N)=C1/C=C(C)c2ccccc2N1	-2	91*	48	4	-5	44
COc1ccc(C2C(C#N)=C(N)Oc3cc(O)ccc32)cc1OC (stereo unspecified)	6	42	4	56*	8	10
[O-][n+]1c2ccccc2cc2ccccc21	.	.	.	79*	.	.
O=C(CCC(=O)Nc1ccccc1)N/N=C/c1cccnc1	.	.	.	3	.	.
O=C(Nc1csnn1)c1csnn1	11	-5	0	-1	-9	1
Cc1oc(-c2ccc(Cl)cc2)cc1-c1nn2c(-c3ccoc3C)nnc2s1	12	18	59*	-2	17	32
CCOc1ccccc1N=c1oc2cc(O)ccc2cc1C(=O)NCC1CCCO1 (stereo unspecified)	-3	59*	59*	180*	-24	53*
C=CCn1c(SCc2cccc(OC)c2)nnc1-c1ccncc1	.	.	.	0	.	.
CC(C)NCC(=O)Nc1c2c(nc3ccccc13)CCC2	-2	-4	4	-1	-6	-4
CCOc1ccc(/C=C(\C(=O)O)c2ccc(S(=O)(=O)N3CCOCC3)s2)cc1OC	-2	69*	-8	104*	-21	15
CCc1ccc2c(CN3CCc4cc(OC)c(OC)cc4C3)cc(=O)oc2c1	4	-41	6	10	-7	-16
S=C(NCCc1ccc(Cl)cc1)NC1CCCCC1	.	.	.	2	.	.
CC(C)(C)NC(=O)C(c1ccncc1)N(C(=O)c1csnn1)C1CC1 (stereo unspecified)	-1	1	1	3	-3	2
SMILES	p97 inhibitor	Runt-SMMHC FRET	Hck-Nef inh	RanGTP-Imp inh	Tb hexokinase	Runt-CBFb FRET
Cc1c2ccccc2nc2ccccc12	.	.	.	4	.	.
Cc1ccc2cc3c(NC(=O)c4ccco4)nn(C)c3nc2c1	5	27	16	23*	-17	17
CC(C)n1cc(/C=N/NC(=O)COc2cccc3cccnc23)c2ccccc21	4	-14	74*	3	-22	-5
CCOCCCNC(=O)c1c(N)n(-c2ccc(S(N)(=O)=O)cc2)c2nc3ccccc3nc12	-1	58*	6	?	-5	35
O=C(NNc1c2ccccc2nc2ccccc12)c1ccccc1O	10	48	58*	.	0	14
N#C/C(=C\c1ccc(N2CCOCC2)o1)C(=O)NCC1CCCO1 (stereo unspecified)	1	10	-13	12	0	10
CCN1C(=C(C#N)C#N)C=Cc2cc(C)ccc21	2	77*	19	52*	-6	-36
N#CCC(=O)N/N=C/c1ccc(N2N=C(c3ccccc3)CC2c2ccccc2)cc1 (stereo unspecified)	.	.	.	99*	.	.
CCCC(=O)Nc1nn(CC(C)C)c2nc3cc(C)ccc3cc12	.	.	.	28*	.	.
CCOc1ccc2c(c1)c1nnc(SCC(=O)NC3CC3)nc1n2C	.	.	.	2	.	.
COc1ccccc1/C=C\C(=O)NCC(=O)N/N=C(\C)Cc1ccccc1	-3	2	13	4	-7	0
O=C(NCc1ccco1)c1cc2ccc(O)cc2oc1=O	-13	58*	+	158*	-3	18
COc1ccccc1N1CCN(C(=O)c2ccc3nc(-c4ccco4)c(-c4ccco4)nc3c2)CC1	-8	-43	4	33*	-7	9
COc1ccccc1C(=O)Nc1ccc(-c2nnc(SCC(=O)O)n2C)cc1	4	-5	2	20*	-6	2
NNC(=O)Cn1c(-c2nonc2N)nc2ccccc21	3	0	-2	2	-6	-3
Cc1cc(Cl)ccc1OCC(=O)NNC(=O)c1ccco1	.	.	.	1	.	.
COc1ccc(C(=O)Nc2ccc3c(c2)nc(CN2CCCC2)n3C)cc1	1	2	3	1	-11	-1
COc1cc(OC)c(C2CC(=O)N3CN(c4ccc(C)cc4)CSC3=C2C#N)cc1OC (stereo unspecified)	3	101*	2	-93	-22	101*
Nc1cc2nsnc2cc1Br	43*	-23	0	-10	20	.
O=C(NCCN1C(=O)S/C(=C\c2ccc(Cl)c([N+](=O)[O-])c2)C1=O)C1=COCCO1	.	.	.	2	.	.
Cc1c(Cc2ccccc2)sc(/N=C/c2ccc3ccccc3c2)c1C(N)=O	4	-5	0	.	-6	1
N#CC(C(=O)NCCc1ccccc1)c1nc2ccccc2nc1N1CCCCC1 (stereo unspecified)	3	-22	-1	37*	1	9
